Assay results as given in ChEMBL document CHEMBL1125001, “Selective inhibition of urokinase by substituted phenylguanidines: quantitative structure-activity relationship analyses” (J Med Chem, 1990).

Experiments:
Serine protease 1 [1] = biological target: T1, Serine protease 1 (Bos taurus, UniProt P00760); test: Inhibition against Trypsin
T1 sequence (P00760 whole entry): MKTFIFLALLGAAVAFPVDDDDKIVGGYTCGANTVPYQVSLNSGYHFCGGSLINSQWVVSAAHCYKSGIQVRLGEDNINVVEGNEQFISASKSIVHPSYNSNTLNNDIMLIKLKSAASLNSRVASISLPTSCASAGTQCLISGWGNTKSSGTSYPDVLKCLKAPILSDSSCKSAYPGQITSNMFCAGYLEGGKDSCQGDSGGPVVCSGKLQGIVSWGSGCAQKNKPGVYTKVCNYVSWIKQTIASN

[2] = biological target: T2, Tissue-type plasminogen activator (Homo sapiens, UniProt P00750); test: Inhibition against Tissue plasminogen activator at 1 mM
Procedure, shortened: (§1)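 Tissue-type plasminogen activator assayed by chromogenic amidolysis of H-D-Ile-Pro-Arg-p-nitroanilide (S-2288) in 0.2 M Tris/AcOH, pH 8.00. Percent inhibition was measured at 1.0 mM inhibitor against 0.3 mM S-2288 (Km = 0.673 mM). Separate Ki work used 0.1–0.9 mM S-2288.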
Target sequence in this assay (P00750 36-562 limits assumed): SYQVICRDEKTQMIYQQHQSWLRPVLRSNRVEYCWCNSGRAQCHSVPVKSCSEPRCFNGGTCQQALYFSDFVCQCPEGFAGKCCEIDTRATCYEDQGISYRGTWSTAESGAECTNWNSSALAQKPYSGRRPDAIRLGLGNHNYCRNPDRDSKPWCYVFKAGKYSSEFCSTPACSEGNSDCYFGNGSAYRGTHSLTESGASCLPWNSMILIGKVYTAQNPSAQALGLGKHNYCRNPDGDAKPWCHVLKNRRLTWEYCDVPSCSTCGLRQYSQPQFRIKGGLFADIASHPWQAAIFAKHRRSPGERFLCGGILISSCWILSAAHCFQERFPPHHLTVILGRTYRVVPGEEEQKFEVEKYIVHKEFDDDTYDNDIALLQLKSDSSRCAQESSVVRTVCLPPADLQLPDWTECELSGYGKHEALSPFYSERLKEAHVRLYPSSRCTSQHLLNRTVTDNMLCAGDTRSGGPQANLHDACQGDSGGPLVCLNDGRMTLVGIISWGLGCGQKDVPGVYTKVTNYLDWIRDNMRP

Serine protease 1 [3] = biological target: T1, Serine protease 1; test: log1/Ki value was calculated against Trypsin; conditions: read-out: Log 1/Ki (converted)
[4] = biological target: T3, Urokinase-type plasminogen activator (Homo sapiens, UniProt P00749); test: log1/Ki value was calculated against Urokinase-type plasminogen activator; conditions: read-out: Log 1/Ki (converted)
[5] = biological target: T3, Urokinase-type plasminogen activator; test: Inhibition against Urokinase-type plasminogen activator
[6] = biological target: Plasma kallikrein (Homo sapiens) (UniProt P03952); test: Inhibition against human plasma Kallikrein at 2 mM; type: cell-free
Procedure, shortened: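 Human plasma kallikrein in 50 mM Tris/HCl, 100 mM NaCl, pH 8.44, with H-D-Pro-Phe-Arg-p-nitroanilide (S-2302) as chromogenic substrate. Percent inhibition was taken at 2.0 mM inhibitor against 0.1 mM S-2302 (Km = 0.604 mM).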

[7] = biological target: Prothrombin (Homo sapiens) (UniProt P00734); test: Inhibition against human plasma thrombin at 1.0 mM; type: cell-free
Procedure, shortened: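 Highly purified human plasma thrombin in 0.2 M Tris/AcOH, pH 8.00, with H-D-Ile-Pro-Arg-p-nitroanilide (S-2288) as chromogenic substrate. Inhibition was measured at 1.0 mM inhibitor against 7.0 µM S-2288 (Km = 7.10 µM).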

[8] = biological target: T2, Tissue-type plasminogen activator; test: The compound was tested for its inhibition against Tissue plasminogen activator at 1 mM when assayed against 0.3 mM S-2288 (Km = 0.673 mM); procedure, shortened: as §1
Target sequence in this assay (P00750 whole entry): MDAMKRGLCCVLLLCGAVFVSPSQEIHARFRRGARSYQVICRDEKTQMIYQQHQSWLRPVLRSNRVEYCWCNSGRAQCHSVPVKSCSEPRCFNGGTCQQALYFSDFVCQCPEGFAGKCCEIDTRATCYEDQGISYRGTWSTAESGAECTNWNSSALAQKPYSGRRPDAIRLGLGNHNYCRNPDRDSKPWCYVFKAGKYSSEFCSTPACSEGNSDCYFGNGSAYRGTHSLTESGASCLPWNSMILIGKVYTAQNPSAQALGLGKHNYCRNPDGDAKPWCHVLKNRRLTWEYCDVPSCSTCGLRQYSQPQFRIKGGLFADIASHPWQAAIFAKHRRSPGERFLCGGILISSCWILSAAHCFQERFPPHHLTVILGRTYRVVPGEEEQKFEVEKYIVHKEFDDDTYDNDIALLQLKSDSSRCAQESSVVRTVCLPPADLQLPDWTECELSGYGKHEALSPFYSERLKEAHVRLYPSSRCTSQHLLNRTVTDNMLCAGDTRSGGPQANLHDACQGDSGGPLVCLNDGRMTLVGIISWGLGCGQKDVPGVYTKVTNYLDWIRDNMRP

Plasminogen = Plasminogen (Homo sapiens, UniProt P00747); test: Inhibition against human plasmin was determined at 0.5 mM
Procedure, shortened: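 Human plasmin chromogenic amidolysis assay with substrate S-2251. Inhibition was measured at 0.5 mM inhibitor against 0.3 mM S-2251 (Km = 0.664 mM).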

Chain of Plasma kallikrein (Homo sapiens) (P03952 20-390 limits assumed): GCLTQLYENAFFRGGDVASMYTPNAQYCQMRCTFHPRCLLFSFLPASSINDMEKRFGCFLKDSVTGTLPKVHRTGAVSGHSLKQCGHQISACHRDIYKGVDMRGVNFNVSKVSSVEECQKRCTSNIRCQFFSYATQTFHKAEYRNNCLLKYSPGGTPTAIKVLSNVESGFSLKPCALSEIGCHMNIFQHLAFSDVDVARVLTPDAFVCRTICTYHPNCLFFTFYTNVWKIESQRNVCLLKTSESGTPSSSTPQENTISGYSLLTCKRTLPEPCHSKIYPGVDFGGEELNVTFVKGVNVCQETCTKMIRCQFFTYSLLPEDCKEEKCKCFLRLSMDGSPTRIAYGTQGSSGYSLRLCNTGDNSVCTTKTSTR
Chain of Plasma kallikrein (Homo sapiens) (P03952 391-638 limits assumed): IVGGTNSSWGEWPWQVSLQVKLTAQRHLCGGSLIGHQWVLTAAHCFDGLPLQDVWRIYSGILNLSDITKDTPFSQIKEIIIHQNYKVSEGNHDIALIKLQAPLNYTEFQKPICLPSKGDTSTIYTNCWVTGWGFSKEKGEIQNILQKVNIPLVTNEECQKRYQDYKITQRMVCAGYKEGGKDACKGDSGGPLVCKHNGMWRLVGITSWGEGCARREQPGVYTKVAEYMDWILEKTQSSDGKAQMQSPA
Chain of Plasminogen (P00747 97-580 limits assumed): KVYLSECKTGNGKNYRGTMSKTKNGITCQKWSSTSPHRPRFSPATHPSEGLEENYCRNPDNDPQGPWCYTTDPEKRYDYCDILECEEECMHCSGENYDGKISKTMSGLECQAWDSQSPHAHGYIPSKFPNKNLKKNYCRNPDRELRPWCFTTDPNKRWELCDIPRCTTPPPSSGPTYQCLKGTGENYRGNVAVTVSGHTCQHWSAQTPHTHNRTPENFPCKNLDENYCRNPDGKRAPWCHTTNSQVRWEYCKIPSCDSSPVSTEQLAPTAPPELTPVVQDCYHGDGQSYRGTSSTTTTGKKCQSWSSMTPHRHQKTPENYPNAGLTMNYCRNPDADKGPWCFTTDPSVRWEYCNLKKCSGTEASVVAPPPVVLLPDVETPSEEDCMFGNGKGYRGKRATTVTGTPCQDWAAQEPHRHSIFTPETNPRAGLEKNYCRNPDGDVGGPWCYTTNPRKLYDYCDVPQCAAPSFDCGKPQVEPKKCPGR
Chain of Plasminogen (P00747 581-810 limits assumed): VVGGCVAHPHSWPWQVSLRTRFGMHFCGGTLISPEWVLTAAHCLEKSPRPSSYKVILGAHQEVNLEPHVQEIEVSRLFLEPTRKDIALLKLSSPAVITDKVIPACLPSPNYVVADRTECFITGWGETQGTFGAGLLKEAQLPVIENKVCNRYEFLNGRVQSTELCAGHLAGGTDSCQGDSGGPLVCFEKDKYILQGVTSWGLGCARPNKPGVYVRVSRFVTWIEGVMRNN

| SMILES | Ki (Serine protease 1 [1]) [µM] | inhibition [2] [%] | Ki (Serine protease 1 [3]) [µM] | Ki [4] [µM] | Ki [5] [µM] | inhibition [6] [%] | inhibition [7] [%] | Ki [8] [µM] | Ki (Plasminogen) [µM] |
| --- | --- | --- | --- | --- | --- | --- | --- | --- | --- |
| N=C(N)Nc1ccc(/C=C/C(=O)O)cc1 | 4920 | < 45 | 4920 | 1320 | 1330 |  |  |  |  |
| N=C(N)Nc1ccc(Br)cc1 | 2780 | < 45 | 2780 | 30.7 | 30.7 | < 30 | < 10 |  |  |
| N=C(N)Nc1ccccc1Cl |  | < 45 |  |  |  | < 30 | < 10 |  |  |
| NC(N)=Nc1ccccc1[N+](=O)[O-] | 133 |  | 133 | 54.3 | 54.3 |  |  |  |  |
| NC(N)=Nc1cccc(C(F)(F)F)c1 | 10700 |  | 10700 | 419 | 419 |  |  |  |  |
| N=C(N)Nc1ccccc1 [PHENYLGUANIDINE] | 163 |  | 163 | 20.6 | 20.6 | < 30 | < 10 | 733 | 2610 |
| NC(N)=Nc1ccccc1Cl | 898 |  | 897 | 103 | 103 |  |  |  |  |
| N=C(N)Nc1cccc(C(F)(F)F)c1 |  | < 45 |  |  |  | < 30 | < 10 |  |  |
| N=C(N)Nc1ccc(C(F)(F)F)cc1 | 63.1 | < 45 | 63.1 | 6.49 | 6.49 | < 30 | < 10 |  |  |
| N=C(N)Nc1ccc(F)cc1 | 808 | < 45 | 807 | 72.4 | 72.4 | < 30 | < 10 |  |  |
| COc1ccccc1NC(=N)N | 881 | < 45 | 881 | 136 | 136 | < 30 | < 10 |  |  |
| N=C(N)Nc1ccc(Cl)cc1 | 120 | < 45 | 120 | 6.07 | 6.07 | < 30 | < 10 |  |  |
| N=C(N)Nc1ccccc1[N+](=O)[O-] |  | < 45 |  |  |  | < 30 | < 10 |  |  |
| Cc1ccccc1NC(=N)N | 3550 | < 45 | 3550 | 259 | 259 | < 30 | < 10 |  |  |
| CCc1ccc(NC(=N)N)cc1 | 5770 | < 45 | 5770 | 90.8 | 90.7 | < 30 | < 10 |  |  |
| COC(=O)c1ccc(NC(=N)N)cc1 | 652 | < 45 | 652 | 1450 | 1450 | < 30 | < 10 |  |  |
| NC(N)=Nc1cccc(Cl)c1 | 1100 |  | 1100 | 61.7 | 61.8 |  |  |  |  |
| N=C(N)Nc1ccc(C(=O)O)cc1 [4-GUANIDINO-BENZOIC ACID] | 10000 | < 45 | 10000 | 745 | 745 | < 30 | < 10 |  |  |
| N=C(N)Nc1ccc([N+](=O)[O-])cc1 | 352 |  | 352 | 20.6 | 20.6 | < 30 | < 10 |  |  |
| N=C(N)Nc1ccccc1N | 1180 | < 45 | 1180 | 388 | 388 | < 30 | < 10 |  |  |
| Cc1ccc(NC(=N)N)cc1 | 318 | < 45 | 318 | 15.6 | 15.6 | < 30 | < 10 |  |  |
| N=C(N)Nc1cccc(Cl)c1 |  | < 45 |  |  |  | < 30 | < 10 |  |  |
| COc1ccc(NC(=N)N)cc1 | 5890 | < 45 | 5890 | 676 | 676 | < 30 | < 10 |  |  |
